Only some compounds are listed: those with a hit (about 1.3% of all), similar ones and a draw of the others.
LANA DNA inh: inhibitors of KSHV LANA C-terminal domain DNA binding; actives 0.078% (n = 340,000); MBP-C-LANA/FAM-LBS DNA binding, fluorescence polarization; inhibition, % at 9 µM;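 active = highest replicate inhibition at or above 60% at 9 µM, even if other replicates fall short; inactive = all replicates below 60% inhibition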
CAL PDZ FP-1: human CAL PDZ-peptide interaction inhibition; inhibition, % at 20 µM; purified CAL PDZ, TMR-peptide fluorescence polarization, 1 h; Q9HD26; actives 0.02% (n = 330,000);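 active = highest replicate inhibition of at least 40%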
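System: purified tagged CAL PDZ domain construct (CerCALP). Schedule: 1 h incubation at room temperature before polarization reading. Medium: 25 mM sodium phosphate pH 7.4, 150 mM NaCl, TCEP, IgG, Thesit. Read-out: percent inhibition from loss of millipolarization. Measured by: FP readout, S and P plane fluorescence. Probe or stimulus: fluorescent TMR peptide probe.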
CAL PDZ FP-2: inhibitors of human CAL PDZ peptide binding. Q9HD26. purified CAL PDZ, TMR-peptide fluorescence polarization, 1 h. inhibition, % at 24.9 µM. actives 0.92% (n = 300,000). AID 602252;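 active = mean inhibition of at least 30% with at least half of replicates also reaching 30%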
RTF Ca sens act: increases calcium sensitivity of human cardiac regulated thin filaments | actives 0.24% (n = 340,000) | activation, % at 7.2 µM | IANBD-labeled TnC RTF fluorescence at EC20 calcium; 0% EC20 calcium, 100% full calcium | AID 493008;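 active = activation above the mean over all tested compounds plus 3 SD, cut at about 30% in these data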;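 note: rise in fluorescence read as greater calcium sensitivity of cardiac thin filaments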
RTF Ca sens inh: cardiac RTF calcium desensitization; IANBD-labeled cardiac RTF, Ca2+ fluorescence; inhibition, % at 7.15 µM; actives 0.12% (n = 340,000); AID 493244;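 active = inhibition above the mean inhibition of all tested compounds plus 3 SD, cut at about 17% in these data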;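 note: assay run at fixed EC70 calcium of 1.6 mM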
Keap1-Nrf2 PPI: Keap1-Nrf2 (human) interaction inhibition; Q14145; Keap1 Kelch-Nrf2 peptide fluorescence polarization, 1536-well; inhibition, % at 9.4 µM; actives 0.15% (n = 340,000); AID 504523; in the data active = inhibition above about 12%;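 note: human Keap1 Kelch domain with fluorescein labeled Nrf2 9mer peptide probe; higher means more block of Keap1 binding to Nrf2 peptide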
Target sequence (Q14145 whole entry, looked up, the tested form may be a part): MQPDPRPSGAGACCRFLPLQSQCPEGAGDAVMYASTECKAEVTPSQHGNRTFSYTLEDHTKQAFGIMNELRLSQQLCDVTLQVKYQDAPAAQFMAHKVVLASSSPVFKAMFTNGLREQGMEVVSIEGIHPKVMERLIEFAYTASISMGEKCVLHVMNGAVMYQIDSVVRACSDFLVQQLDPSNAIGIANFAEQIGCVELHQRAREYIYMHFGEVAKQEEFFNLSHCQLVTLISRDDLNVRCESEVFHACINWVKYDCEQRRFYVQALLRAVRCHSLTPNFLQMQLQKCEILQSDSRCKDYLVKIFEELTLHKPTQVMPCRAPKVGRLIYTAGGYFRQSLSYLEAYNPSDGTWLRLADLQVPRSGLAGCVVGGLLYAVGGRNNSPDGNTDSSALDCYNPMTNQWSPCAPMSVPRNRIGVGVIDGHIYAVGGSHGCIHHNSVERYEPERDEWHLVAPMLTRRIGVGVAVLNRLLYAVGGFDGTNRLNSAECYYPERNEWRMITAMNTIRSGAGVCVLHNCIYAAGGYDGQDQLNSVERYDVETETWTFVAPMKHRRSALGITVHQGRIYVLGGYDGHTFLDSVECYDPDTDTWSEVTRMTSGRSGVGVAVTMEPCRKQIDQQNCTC
Each line names hits and unclear results; the compound was inactive in the other large screens.

COc1ccc(NC(=O)CC#N)cc1OC	CAL PDZ FP-2 30 (no result: CAL PDZ FP-1)
CN(C)C(=O)CSc1nc2cc(S(=O)(=O)N3CCOCC3)ccc2o1	CAL PDZ FP-2 90.3
Cc1noc(C)c1S(=O)(=O)N1CCN(S(=O)(=O)c2ccccc2C#N)CC1	CAL PDZ FP-2 33.9
Cn1c(=O)c2c(nc3n2CC(O)CN3c2ccccc2)n(C)c1=O (centres undefined)	none
NNC(=O)c1cc(O)c(O)c(O)c1	LANA DNA inh 80.9 (no result: CAL PDZ FP-2)
Cc1cccc(C(=O)NNC(=O)c2ccc(NC(=O)C(C)(C)C)cc2)c1	none (no result: CAL PDZ FP-2)
O=C(COc1ccc(Cl)cc1)NCc1ccccc1	RTF Ca sens act 152
CCCc1c(C)nc(N2CCN(c3ccccc3OC)CC2)[nH]c1=O	CAL PDZ FP-2 55
CC(CCc1ccccn1)C(=O)C(C)CCc1ccccn1 (centres undefined)	CAL PDZ FP-2 81
N#CCNC(=O)c1nn2c(C(F)(F)F)cc(-c3ccccc3)nc2c1Br	CAL PDZ FP-2 75 (no result: CAL PDZ FP-1)
OCCCc1cn(Cc2ccccc2)c2ccccc12	CAL PDZ FP-2 56 (no result: CAL PDZ FP-1)
COc1ccc(CCNC(=O)CCCc2ccccc2)cc1OC	none (no result: CAL PDZ FP-2)
CNC(=S)N/N=C/c1c(Cl)cccc1Cl	none
CCOc1ccc(CCNC(=O)C2CCCN(c3ncnc4c3nc3n4CCCCC3)C2)cc1 (centres undefined)	none
Nn1c(SCC(=O)Nc2ccc3c(c2)OCCO3)nnc(CCC(=O)O)c1=O	CAL PDZ FP-2 83
Cc1c(Cl)cccc1NC(=S)N(CCN(C)C)C(C)c1ccccn1 (centres undefined)	CAL PDZ FP-2 81
Cc1ccc(NC(=O)c2cc(S(=O)(=O)N3CCCCC3)ccc2N2CCOCC2)cc1S(=O)(=O)N(C)C	RTF Ca sens act 83 (no result: CAL PDZ FP-2)
CCCCNC(=S)N1CCN(C(c2ccccc2)c2ccccc2)CC1	CAL PDZ FP-2 45
CC(C)=CCN1CCN(Cc2cn(C(C)C)c3ccccc23)CC1CCO (centres undefined)	none
CCc1ccccc1NC(=O)CCS(=O)(=O)c1ccc(Br)cc1	none
O=C(N/N=C/c1ccccc1)c1ccc(N2CCCC2=O)cc1	none
CC(=O)N[C@@H](CC(=O)N[C@H](CCC(=O)O)C(=O)O)C(=O)O	none
N#Cc1ccc(C(=O)OCC(=O)N2CCCCCC2)cc1	none
O=C(CSc1nc2cccnc2n1Cc1ccccc1)NCc1ccco1	CAL PDZ FP-2 65 (no result: CAL PDZ FP-1)
Nc1nnc(SCC(=O)c2ccc([N+](=O)[O-])cc2)s1	CAL PDZ FP-2 34.8
O=C(O)CCCC(=O)N1CCc2cc(S(=O)(=O)NCc3ccccc3)ccc21	none (no result: CAL PDZ FP-2)
CN(C)c1ccc(O)c2c1CC1CC3[C@@H](N(C)C)C(=O)C(C(N)=O)=C(O)[C@]3(O)C(=O)C1=C2O (some centres undefined)	LANA DNA inh 76.7
CC(=O)Nc1ccc2nc(-c3cccn3C)[nH]c2c1	CAL PDZ FP-2 35.5
O=c1c2ccccc2c2ccccc2c(=O)n1-c1ccccc1	none
CC(C)(C)OC(=O)C[C@@H]1C/C=C\C[C@@H](CC(=O)N(CCO)Cc2ccccc2)C(=O)N[C@H](C(C)(C)C)COC1=O	none
Cc1cccc(C)c1N(CC(=O)N1CCCC1)S(C)(=O)=O	none (no result: CAL PDZ FP-2)
CC1CCN(C(=O)COC(=O)c2cccs2)CC1	none
O=C1CCCCCC1C1(O)C(=O)Nc2ccc(Br)cc21 (centres undefined)	CAL PDZ FP-2 57
CC(C)CCN1C(=O)c2ccc(C(=O)Nc3cc(C(=O)O)cc(C(=O)O)c3)cc2C1=O	CAL PDZ FP-2 32.9
Cc1ccc(C(C(=O)NC(C)(C)C)N(CC2CCCO2)C(=O)CCC(=O)Nc2ccccn2)cc1 (centres undefined)	CAL PDZ FP-2 84.5
O=C(COC(=O)C1=COCCO1)Nc1ncc(C(F)(F)F)cc1Cl	none
O=C(NC1=C(Nc2ccc(F)cc2)C(=O)c2ccccc2C1=O)c1ccc(Cl)cc1	CAL PDZ FP-2 69.7
c1ccc(-c2noc(C3CCCCC3)n2)nc1	none
COc1ccc(N2CCN(C(=S)NCc3ccc(C)cc3)CC2)cc1	CAL PDZ FP-2 31.5
CCN(CC(=O)NCc1ccc(Cl)cc1)C(=O)COc1ccc(C)cc1C	none
Clc1ccc(-c2nsc(N3CCOCC3)n2)c(Cl)c1	CAL PDZ FP-2 62.3
CCc1ccccc1NC(=O)CN(C)C(=O)COC(=O)c1ccco1	none

Compound activity from PubChem BioAssay.
